Assay results: ChEMBL document CHEMBL1129251 (J Med Chem, 1996)

target: T1, Adrenergic receptor alpha-1 (Rattus norvegicus) (UniProt P15823+P23944+P43140); experiment: Agonistic activity against Alpha-1 adrenergic receptor in rat aorta expressed as percent maximal analog response relative to phenylephrine as 100%; format: functional, tissue-based
Procedure, shortened: (§1)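 Aorta from rats of 150-300 g, either sex. Tissue checked with 30 nM phenylephrine, then a cumulative phenylephrine curve. After 90 min the test agent was added cumulatively. Contraction expressed as % of the maximum to 1 µM phenylephrine (= 100%). EC50 is the molar 50% effective concentration; Emax is the maximal response relative to phenylephrine.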

First: c1cc2c3c(cccc3c1)C(c1c[nH]cn1)CC2 (configuration not stated)
Second: CC(c1c[nH]cn1)c1cccc2ccccc12 (configuration not stated)
The Emax of the first is lower: 38% for the first, 39% for the second.

system: not listed separately; experiment: Selectivity ratio of Ki of alpha-1 adrenergic receptor to alpha-2 receptor

Going from `C/C=C(\c1c[nH]cn1)c1cccc2ccccc12` to `C=C(c1c[nH]cn1)c1cccc2ccccc12`, the Ratio rises from 0.03 to 14.2.

First: c1cc2c3c(cccc3c1)C(c1c[nH]cn1)CC2 (configuration not stated)
Second: CC(c1c[nH]cn1)c1cccc2ccccc12 (configuration not stated)
The Ratio of the first is lower: 1.67 for the first, 17.2 for the second.

target: T2, Adrenergic receptor alpha-2 (Rattus norvegicus, UniProt P22086+P19328+P22909); experiment: Alpha-2 adrenergic receptor binding affinity was tested against membrane preparations of rat brain using 0.2 nM [3H]rauwolscine as radioligand
T2 sequence (P22086 whole entry): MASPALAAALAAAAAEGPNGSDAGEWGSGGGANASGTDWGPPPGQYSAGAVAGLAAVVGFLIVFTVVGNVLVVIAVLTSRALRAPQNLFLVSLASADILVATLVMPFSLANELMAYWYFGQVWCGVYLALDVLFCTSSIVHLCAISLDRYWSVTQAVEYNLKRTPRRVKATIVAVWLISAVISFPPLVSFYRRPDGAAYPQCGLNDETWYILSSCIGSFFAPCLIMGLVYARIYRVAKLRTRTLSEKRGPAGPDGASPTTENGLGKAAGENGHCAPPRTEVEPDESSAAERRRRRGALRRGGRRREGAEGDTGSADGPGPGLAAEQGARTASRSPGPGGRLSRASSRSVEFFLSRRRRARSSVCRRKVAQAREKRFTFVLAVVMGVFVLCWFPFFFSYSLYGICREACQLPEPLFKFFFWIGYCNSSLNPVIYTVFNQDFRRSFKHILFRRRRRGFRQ
T2 sequence (P19328 whole entry): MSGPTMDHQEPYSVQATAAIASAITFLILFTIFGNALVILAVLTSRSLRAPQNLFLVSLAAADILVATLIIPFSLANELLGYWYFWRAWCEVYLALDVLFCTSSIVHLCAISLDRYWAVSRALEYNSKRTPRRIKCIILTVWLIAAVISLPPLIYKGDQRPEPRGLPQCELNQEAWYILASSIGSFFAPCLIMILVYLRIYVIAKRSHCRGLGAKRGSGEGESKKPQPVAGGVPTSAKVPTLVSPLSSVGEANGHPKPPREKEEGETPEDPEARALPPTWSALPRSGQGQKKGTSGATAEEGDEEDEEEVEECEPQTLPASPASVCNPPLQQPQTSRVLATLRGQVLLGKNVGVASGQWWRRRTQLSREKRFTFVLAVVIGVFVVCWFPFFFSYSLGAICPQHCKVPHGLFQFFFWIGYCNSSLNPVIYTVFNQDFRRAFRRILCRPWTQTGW
T2 sequence (P22909 whole entry): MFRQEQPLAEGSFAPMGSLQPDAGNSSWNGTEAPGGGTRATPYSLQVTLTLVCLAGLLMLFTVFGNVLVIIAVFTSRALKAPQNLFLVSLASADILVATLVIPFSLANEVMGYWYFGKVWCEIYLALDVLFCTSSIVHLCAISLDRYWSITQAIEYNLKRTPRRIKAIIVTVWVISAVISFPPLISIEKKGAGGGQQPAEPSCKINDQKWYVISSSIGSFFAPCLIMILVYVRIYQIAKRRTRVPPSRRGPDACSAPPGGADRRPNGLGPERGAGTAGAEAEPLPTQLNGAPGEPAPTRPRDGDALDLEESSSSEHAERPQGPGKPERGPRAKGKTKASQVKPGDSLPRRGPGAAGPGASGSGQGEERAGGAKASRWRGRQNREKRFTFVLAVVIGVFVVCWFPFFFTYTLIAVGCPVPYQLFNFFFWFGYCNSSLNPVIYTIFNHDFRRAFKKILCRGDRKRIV
Procedure, shortened: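 Rat frontal cortex membranes at about 500 µg/mL protein, labelled with [3H]rauwolscine in Tris buffer pH 7.4 containing 10 mM EDTA. Nonspecific binding set by 10 µM phentolamine. 30 °C for 30 min, then filtration and scintillation counting, in triplicate.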

Compared with `C/C=C(\c1c[nH]cn1)c1cccc2ccccc12`, `C=C(c1c[nH]cn1)c1cccc2ccccc12` is 15-fold lower in Ki: 1890 nM for the first, 122 nM for the second.

First: c1cc2c3c(cccc3c1)C(c1c[nH]cn1)CC2 (configuration not stated)
Second: CC(c1c[nH]cn1)c1cccc2ccccc12 (configuration not stated)
The Ki of the first is 2.5-fold higher: 33 nM for the first, 13 nM for the second.

system: not listed separately; experiment: Antagonistic activity against alpha2 adrenoceptor in human blood platelets expressed as IC50(medetomidine)/IC50(analog); format: functional
Procedure, shortened: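 Human platelet-rich plasma; inhibitor at various concentrations added 1 min before triggering aggregation with epinephrine (30-100 µM); aspirin 1 mM routinely added to study the primary-wave aggregation response.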

Compound `CC(c1c[nH]cn1)c1cccc2ccccc12` (configuration not stated) has a Potency ratio of 0.69.

target: T3, Adrenergic receptor alpha-2 (Homo sapiens, UniProt P08913+P18825+P18089); experiment: Alpha-2 adrenergic receptor antagonistic activity in human blood platelets.; format: functional, tissue-based
T3 sequence (P08913 whole entry): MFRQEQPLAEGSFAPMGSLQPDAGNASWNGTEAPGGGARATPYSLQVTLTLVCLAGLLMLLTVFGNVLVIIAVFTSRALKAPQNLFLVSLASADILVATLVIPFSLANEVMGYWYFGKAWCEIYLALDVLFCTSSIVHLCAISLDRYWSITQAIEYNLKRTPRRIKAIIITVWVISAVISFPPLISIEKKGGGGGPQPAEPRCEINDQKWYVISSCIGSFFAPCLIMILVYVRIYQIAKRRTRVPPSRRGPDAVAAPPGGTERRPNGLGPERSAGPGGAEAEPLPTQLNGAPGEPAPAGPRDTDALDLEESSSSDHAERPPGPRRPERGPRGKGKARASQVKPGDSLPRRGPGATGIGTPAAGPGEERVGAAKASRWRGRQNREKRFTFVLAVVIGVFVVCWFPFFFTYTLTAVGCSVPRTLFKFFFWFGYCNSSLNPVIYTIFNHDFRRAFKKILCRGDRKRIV
T3 sequence (P18825 whole entry): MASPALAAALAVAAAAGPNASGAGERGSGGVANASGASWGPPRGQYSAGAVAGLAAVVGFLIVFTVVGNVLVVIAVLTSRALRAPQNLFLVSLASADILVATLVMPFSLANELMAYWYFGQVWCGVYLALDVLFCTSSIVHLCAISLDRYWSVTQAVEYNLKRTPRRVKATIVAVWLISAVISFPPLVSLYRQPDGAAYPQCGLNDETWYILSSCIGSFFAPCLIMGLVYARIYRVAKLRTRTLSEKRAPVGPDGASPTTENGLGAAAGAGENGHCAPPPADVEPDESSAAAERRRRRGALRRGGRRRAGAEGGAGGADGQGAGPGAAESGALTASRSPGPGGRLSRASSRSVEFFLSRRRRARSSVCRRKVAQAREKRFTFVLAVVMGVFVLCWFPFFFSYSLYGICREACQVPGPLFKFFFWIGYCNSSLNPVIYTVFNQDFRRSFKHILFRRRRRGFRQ
T3 sequence (P18089 whole entry): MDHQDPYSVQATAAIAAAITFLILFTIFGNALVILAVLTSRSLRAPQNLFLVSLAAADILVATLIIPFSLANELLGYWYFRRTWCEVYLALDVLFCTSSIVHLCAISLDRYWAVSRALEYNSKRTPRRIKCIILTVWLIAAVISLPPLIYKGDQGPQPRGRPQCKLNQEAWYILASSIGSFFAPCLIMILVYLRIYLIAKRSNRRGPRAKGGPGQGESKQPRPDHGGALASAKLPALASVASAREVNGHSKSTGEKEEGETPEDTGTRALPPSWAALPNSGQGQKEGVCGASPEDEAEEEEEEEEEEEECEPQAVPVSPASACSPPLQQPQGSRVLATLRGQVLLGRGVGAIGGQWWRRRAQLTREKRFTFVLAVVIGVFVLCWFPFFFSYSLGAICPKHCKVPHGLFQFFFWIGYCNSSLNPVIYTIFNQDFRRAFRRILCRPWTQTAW
Procedure, shortened: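 Human platelet-rich plasma pretreated with 1 mM aspirin. Inhibitor at various concentrations added 1 min before epinephrine (30-100 µM).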

First: C/C=C(\c1c[nH]cn1)c1cccc2ccccc12
Second: c1cc2c3c(cccc3c1)C(c1c[nH]cn1)CC2 (configuration not stated)
The IC50 of the first is 15-fold higher: 215400 nM for the first, 14300 nM for the second.

target: T1, Adrenergic receptor alpha-1 (Rattus norvegicus); experiment: Antagonistic activity against Alpha-1 adrenergic receptor in rat aorta; format: functional, tissue-based
Procedure, shortened: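 Rat aorta rings (rats 150-300 g, either sex) contracted by cumulative phenylephrine, with and without the antagonist. KB = [B]/(DR − 1), where DR is the dose ratio in the presence and absence of the antagonist.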

`C/C=C(\c1c[nH]cn1)c1cccc2ccccc12` gave a Kb of 3390 nM.

target: T3, Adrenergic receptor alpha-2; experiment: Antagonistic activity against Alpha-2 adrenergic receptor in human blood platelets; format: functional, tissue-based
Procedure, shortened: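 Human platelet-rich plasma pretreated with 1 mM aspirin. Inhibitor at various concentrations added 1 min before epinephrine (30-100 µM). Primary-wave aggregation measured; IC50 is the molar 50% inhibitory concentration.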

In the case of `CC(c1c[nH]cn1)c1cccc2ccccc12` (configuration not stated), the IC50 was 4300 nM.

target: T4, Adrenergic receptor alpha-1 (Rattus norvegicus, UniProt P15823+P23944+P43140); experiment: 50% Molar effective concentration for agonistic activity against Alpha-1 adrenergic receptor in rat aorta; format: functional, tissue-based; procedure, shortened: as §1
T4 sequence (P15823 whole entry): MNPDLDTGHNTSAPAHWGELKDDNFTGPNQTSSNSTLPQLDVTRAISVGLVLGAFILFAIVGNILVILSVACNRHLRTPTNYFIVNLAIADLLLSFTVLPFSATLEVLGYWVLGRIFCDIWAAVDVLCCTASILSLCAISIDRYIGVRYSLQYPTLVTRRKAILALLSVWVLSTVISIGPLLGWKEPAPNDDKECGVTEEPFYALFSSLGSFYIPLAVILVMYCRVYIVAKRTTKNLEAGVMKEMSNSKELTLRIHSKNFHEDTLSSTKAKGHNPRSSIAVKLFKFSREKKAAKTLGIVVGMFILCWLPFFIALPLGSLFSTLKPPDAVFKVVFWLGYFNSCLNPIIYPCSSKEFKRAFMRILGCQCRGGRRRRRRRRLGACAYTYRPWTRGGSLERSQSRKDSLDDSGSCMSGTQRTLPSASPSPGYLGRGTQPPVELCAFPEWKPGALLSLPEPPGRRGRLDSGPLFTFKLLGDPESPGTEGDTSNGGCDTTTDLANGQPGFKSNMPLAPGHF
T4 sequence (P23944 whole entry): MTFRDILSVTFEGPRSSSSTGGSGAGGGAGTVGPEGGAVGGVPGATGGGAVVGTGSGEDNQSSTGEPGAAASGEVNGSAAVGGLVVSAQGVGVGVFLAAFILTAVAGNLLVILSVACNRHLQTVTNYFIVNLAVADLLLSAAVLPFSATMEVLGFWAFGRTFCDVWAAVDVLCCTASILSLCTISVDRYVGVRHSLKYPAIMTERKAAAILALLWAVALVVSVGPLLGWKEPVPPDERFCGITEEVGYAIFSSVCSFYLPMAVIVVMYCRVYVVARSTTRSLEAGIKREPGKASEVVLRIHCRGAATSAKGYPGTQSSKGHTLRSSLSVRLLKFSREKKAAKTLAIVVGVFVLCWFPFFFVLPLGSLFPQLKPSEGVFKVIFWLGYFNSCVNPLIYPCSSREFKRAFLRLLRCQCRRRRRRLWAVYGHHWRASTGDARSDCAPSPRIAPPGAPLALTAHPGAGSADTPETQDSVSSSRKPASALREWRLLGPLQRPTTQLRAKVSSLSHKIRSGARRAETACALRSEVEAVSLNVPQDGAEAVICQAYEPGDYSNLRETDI
T4 sequence (P43140 whole entry): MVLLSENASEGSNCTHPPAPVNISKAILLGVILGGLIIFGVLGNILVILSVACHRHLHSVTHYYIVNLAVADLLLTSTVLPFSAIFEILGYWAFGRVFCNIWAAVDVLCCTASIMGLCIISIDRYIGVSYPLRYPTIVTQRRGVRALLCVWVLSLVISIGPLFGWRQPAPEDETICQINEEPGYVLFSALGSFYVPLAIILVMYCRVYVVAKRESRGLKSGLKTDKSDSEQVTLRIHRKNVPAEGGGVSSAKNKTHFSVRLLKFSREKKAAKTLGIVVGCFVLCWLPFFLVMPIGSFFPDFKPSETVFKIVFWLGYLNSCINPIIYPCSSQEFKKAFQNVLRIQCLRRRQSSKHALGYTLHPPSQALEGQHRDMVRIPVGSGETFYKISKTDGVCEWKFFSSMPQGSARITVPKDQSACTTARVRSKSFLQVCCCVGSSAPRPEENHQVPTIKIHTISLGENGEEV

For `CC(c1c[nH]cn1)c1cccc2ccccc12` (configuration not stated), the EC50 was 153 nM.

system: not listed separately; experiment: alpha 2 antagonistic adrenoceptor activity in human blood platelets Potency ratio: IC50(medetomidine)/IC50(analog); format: functional
Procedure, shortened: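 Inhibition of epinephrine (30-100 µM)-induced primary-wave aggregation in aspirin (1 mM)-treated human platelet-rich plasma, with inhibitor added 1 min before agonist.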

Compared with `C/C=C(\c1c[nH]cn1)c1cccc2ccccc12`, `c1cc2c3c(cccc3c1)C(c1c[nH]cn1)CC2` (configuration not stated) is higher in Potency ratio: 0.01 for the first, 0.2 for the second.

target: T4, Adrenergic receptor alpha-1; experiment: Alpha-1 adrenergic receptor binding affinity in rat brain membranes; format: cell membranes
Procedure, shortened: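 Rat frontal cortex membranes, washed in 50 mM Tris-HCl/10 mM MgCl2 pH 7.4, at about 300 µg/mL protein. Labelled with 0.1 nM [3H]prazosin in the same buffer. Nonspecific binding set by 10 µM phentolamine. 30 °C for 30 min, then filtration and scintillation counting, in triplicate.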

Going from `C/C=C(\c1c[nH]cn1)c1cccc2ccccc12` to `C=C(c1c[nH]cn1)c1cccc2ccccc12`, the Ki rises from 57 nM to 1734 nM (30-fold).

First: c1cc2c3c(cccc3c1)C(c1c[nH]cn1)CC2 (configuration not stated)
Second: CC(c1c[nH]cn1)c1cccc2ccccc12 (configuration not stated)
The Ki of the first is 4.1-fold lower: 55 nM for the first, 224 nM for the second.
